What was measured:
[1] = organism: Homo sapiens; assay: Spasmogenic activity was measured by the ability to induce smooth muscle contraction in human fetal artery; assay type: functional, Muscle tissue
In short: (§1)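 Human fetal artery smooth muscle contraction; full dose–response curves for recombinant human C5a or each peptide in the same tissue preparation. EC50 is the concentration giving 50% of the maximal response, read relative to the C5a maximum. pD2 = −log EC50 (M), averaged per peptide ± SE. Log potency ratio pD2(C5a) − pD2(peptide) is computed within each experiment. Relative potency = antilog(−Δ) × 100.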

[2] = organism: Homo sapiens; assay: Tested for the ability to stimulate beta-glucuronidase release from human polymorphonuclear cells (PMN) (n=4); assay type: functional
In short: (§2)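 Human PMNs pretreated with cytochalasin B (5 μg/mL, 10 min, 37 °C), then 10⁶ cells stimulated for 60 min at 37 °C. β-Glucuronidase in the supernatant is assayed with 0.01 M p-nitrophenyl β-D-glucuronide (0.1 M acetate, pH 4, 18 h) in triplicate. Reaction stopped with glycine pH 10 and read at 415 nm. pD2 is taken from dose–response curves against the C5a EC50. Efficacy is given relative to C5a maximum (100%).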

[3] = organism: Homo sapiens; assay: Log potency ratio [log IC50(C5a)-log IC50(peptide)] was determined in human polymorphonuclear cells (PMN) (n=3); assay type: functional
In short: (§3)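 Competition binding on freshly isolated intact human PMNs (0.25 × 10⁶) with 20 pM [¹²⁵I]C5a plus unlabeled C5a or peptide. Buffer is 50 mM HEPES, 1 mM CaCl₂, 5 mM MgCl₂, 0.5% BSA. Incubation 60 min at 4 °C, then filtration, ice-cold washes and gamma counting, triplicates. Nonspecific binding defined with 1 mM peptide or 100 nM C5a. Relative affinity = antilog[−(log IC50 C5a − log IC50 peptide)] × 100. The potency/binding ratio is EC50 divided by the binding IC50.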

[4] = organism: Homo sapiens; assay: Log potency ratio [pD2(C5a)-pD2(peptide)] was determined in human fetal artery; assay type: functional; in short: as §1
[5] = organism: Homo sapiens; assay: Log potency ratio [pD2(C5a)-pD2(peptide)] was determined for human polymorphonuclear cells (PMN) (n=4); assay type: functional; in short: as §2
[6] = organism: Homo sapiens; assay: Relative affinity for PMN receptor (n=3); assay type: functional; in short: as §3
[7] = organism: Homo sapiens; assay: (§4) Selectivity of peptide was determined from antilog[pD2(fetal artery)-pD2 (PMN enzyme release)] (n=10); assay type: functional
In short: (§5)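 Selectivity = antilog[pD2(fetal artery) − pD2(PMN β-glucuronidase release)]. pD2 values come from full dose–response curves in each assay, each generated alongside C5a.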

[8] = organism: Homo sapiens; assay: Relative potency of peptide to stimulate beta-glucuronidase release from human polymorphonuclear cells (PMN) (n=4); assay type: functional; in short: as §2
[9] = organism: Homo sapiens; assay: Relative potency of peptide for human fetal artery was determined; assay type: functional; in short: as §1
[10] = organism: Homo sapiens; assay: Maximum efficacy relative to C5a (100%) for human polymorphonuclear cells (PMN) was determined (n=4); assay type: functional; in short: as §2
[11] = organism: Homo sapiens; assay: Ratio of concentration agonist potency (EC50) to concentration inhibiting [125I]C5a binding (n=3); assay type: functional; in short: as §3
[12] = Selectivity of peptide was determined from antilog[pD2(fetal artery)-pD2 (PMN enzyme release)] (n=12); assay type: functional; in short: as §5
[13] = organism: Homo sapiens; assay: Log potency ratio [pD2(C5a)-pD2(peptide)] was determined in human polymorphonuclear cells (PMN) (n=4); assay type: functional; in short: as §2
[14] = organism: Homo sapiens; assay: Tested for inhibition of binding of [125I]C5a to intact human polymorphonuclear cells (PMN) (n=3); assay type: functional; in short: as §3
[15] = organism: Homo sapiens; assay: Effective concentration to stimulate beta-glucuronidase release from human polymorphonuclear cells (PMN) (n=4); assay type: functional; in short: as §2
[16] = organism: Homo sapiens; assay: Effective concentration to induce smooth muscle contraction in human fetal artery; assay type: functional; conditions: Muscle tissue; in short: as §1
[17] = as §4; assay type: functional; in short: as §5
[18] = Selectivity of peptide was determined from antilog[pD2(fetal artery)-pD2 (PMN enzyme release)] (n=11); assay type: functional; in short: as §5
[19] = organism: Homo sapiens; assay: Log potency ratio [pD2(C5a)-pD2(peptide)] was determined in human polymorphonuclear cells (PMN) (n=5); assay type: functional; in short: as §2
[20] = organism: Homo sapiens; assay: Tested for the ability to stimulate beta-glucuronidase release from human polymorphonuclear cells (PMN) (n=5); assay type: functional; in short: as §2
[21] = organism: Homo sapiens; assay: Maximum efficacy relative to C5a (100%) for human polymorphonuclear cells (PMN) was determined (n=5); assay type: functional; in short: as §2
[22] = organism: Homo sapiens; assay: Relative potency of peptide to stimulate beta-glucuronidase release from human polymorphonuclear cells (PMN) (n=5); assay type: functional; in short: as §2

SMILES	pD2 [1]	pD2 [2]	Mean log concentration ratio [4]	Potency [8] [%]	Potency [9] [%]	C5a max [10] [%]	Mean log concentration ratio [13]	further results
CSCC[C@H](NC(=O)[C@@H]1CCCN1C(=O)[C@H](CCCCN)NC(=O)[C@H](Cc1ccccc1)NC(=O)[C@H](CO)NC(=O)[C@H](Cc1ccc(O)cc1)NC(=O)CCCCCN)C(=O)N1CCC[C@H]1C(=O)N[C@@H](CC(C)C)C(=O)N[C@H](C)C(=O)N[C@@H](CCCN=C(N)N)C(=O)O [listing 1 of 2 here]	7.16	5.51	0.79	1.2	16	180		Mean log concentration ratio [3]: 4.33; Mean log concentration ratio [5]: 1.9; C5a affinity [6]: 0.005%; Selectivity [7]: 45; Ratio [11]: 0.6
CSCC[C@H](NC(=O)[C@@H]1CCCN1C(=O)[C@H](CCCCN)NC(=O)[C@H](Cc1ccccc1)NC(=O)[C@H](CO)NC(=O)[C@H](Cc1ccc(O)cc1)NC(=O)CCCCCNC(=O)[C@H](CCCCN)NC(=O)CNC(=O)[C@H](CCCCN)NC(=O)CNC(=O)[C@@H](N)CCCCN)C(=O)N1CCC[C@H]1C(=O)N[C@@H](CC(C)C)C(=O)N[C@H](C)C(=O)N[C@@H](CCCN=C(N)N)C(=O)O	6.98	5.18	0.99	0.6	10	173	2.2	Selectivity [12]: 63
CSCC[C@H](NC(=O)[C@@H]1CCCN1C(=O)[C@H](CCCCN)NC(=O)[C@H](Cc1ccccc1)NC(=O)[C@H](CO)NC(=O)[C@H](Cc1ccc(O)cc1)NC(=O)CCCCCN)C(=O)N1CCC[C@H]1C(=O)N[C@@H](CC(C)C)C(=O)N[C@H](C)C(=O)N[C@@H](CCCN=C(N)N)C(=O)O [listing 2 of 2 here]								IC50 [14]: 5.5 µM; EC50 [15]: 3.1 µM; EC50 [16]: 0.07 µM
CSCC[C@H](NC(=O)[C@@H]1CCCN1C(=O)[C@H](CCCCN)NC(=O)[C@H](Cc1ccccc1)NC(=O)[C@H](CO)NC(=O)[C@H](Cc1ccc(O)cc1)NC(=O)[C@H](CCCCN)NC(=O)CNC(=O)[C@H](CCCCN)NC(=O)CNC(=O)[C@@H](N)CCCCN)C(=O)N1CCC[C@H]1C(=O)N[C@@H](CC(C)C)C(=O)N[C@H](C)C(=O)N[C@@H](CCCN=C(N)N)C(=O)O	6.81	5.4	1.2	0.9	6.2	198	2.05	Selectivity [17]: 26
CSCC[C@H](NC(=O)[C@@H]1CCCN1C(=O)[C@H](CCCCN)NC(=O)[C@H](Cc1ccccc1)NC(=O)[C@H](CO)NC(=O)[C@H](Cc1ccc(O)cc1)NC(=O)CCCCCNC(=O)[C@H](CCCCN)NC(=O)CNC(=O)[C@@H](N)CCCCN)C(=O)N1CCC[C@H]1C(=O)N[C@@H](CC(C)C)C(=O)N[C@H](C)C(=O)N[C@@H](CCCN=C(N)N)C(=O)O	6.98	5.31	0.97	1	11	156	1.99	Selectivity [17]: 47
CSCC[C@H](NC(=O)[C@@H]1CCCN1C(=O)[C@H](CCCCN)NC(=O)[C@H](Cc1ccccc1)NC(=O)[C@H](CO)NC(=O)[C@H](Cc1ccc(O)cc1)NC(=O)CNC(=O)CNC(=O)CNC(=O)[C@H](CCCCN)NC(=O)CNC(=O)[C@H](CCCCN)NC(=O)CNC(=O)[C@@H](N)CCCCN)C(=O)N1CCC[C@H]1C(=O)N[C@@H](CC(C)C)C(=O)N[C@H](C)C(=O)N[C@@H](CCCN=C(N)N)C(=O)O	7.14	5.71	0.83	1.8	15	177	1.74	Selectivity [18]: 27
CSCC[C@H](NC(=O)[C@@H]1CCCN1C(=O)[C@H](CCCCN)NC(=O)[C@H](Cc1ccccc1)NC(=O)[C@H](CO)NC(=O)[C@H](Cc1ccc(O)cc1)NC(=O)CCCCCNC(=O)[C@H](Cc1c[nH]c2ccccc12)NC(=O)[C@@H](N)CCCCN)C(=O)N1CCC[C@H]1C(=O)N[C@@H](CC(C)C)C(=O)N[C@H](C)C(=O)N[C@@H](CCCN=C(N)N)C(=O)O	7.11		0.86		14			Mean log concentration ratio [19]: 1.72; pD2 [20]: 5.6; C5a max [21]: 134%; Potency [22]: 1.9%; Selectivity [18]: 32
CSCC[C@H](NC(=O)[C@@H]1CCCN1C(=O)[C@H](CCCCN)NC(=O)[C@H](Cc1ccccc1)NC(=O)[C@H](CO)NC(=O)[C@H](Cc1ccc(O)cc1)NC(C)=O)C(=O)N1CCC[C@H]1C(=O)N[C@@H](CC(C)C)C(=O)N[C@H](C)C(=O)N[C@@H](CCCN=C(N)N)C(=O)O								EC50 [15]: 9.3 µM; EC50 [16]: 0.1 µM
